Results from ChEMBL document CHEMBL1139439, “Folate-synthesizing enzyme system as target for development of inhibitors and inhibitor combinations against Candida albicans-synthesis and biological activity of new 2,4-diaminopyrimidines and 4'-substituted 4-aminodiphenyl sulfones” (J Med Chem, 2004).
In brackets after ≈: the same amount, converted by molar mass.

test system: Candida albicans; assay: Inhibitory effect on Candida albicans wild type YEM30 Strain; type: functional; conditions: not given
How it was run: (§1)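 MICs were determined by serial dilution in RPMI medium. MIC is the lowest concentration giving culture turbidity ≤20% of the control culture.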

Structure (SMILES) | MIC
OC(Cn1cncn1)(Cn1cncn1)c1ccc(F)cc1F [FLUCONAZOLE] | 2 µg/mL (≈ 6.53 µM)

molecular target: T1, Dihydropteroate synthetase, putative (Plasmodium berghei str. ANKA, UniProt A0A113T0T6); assay: Inhibitory activity against dihydropteroic acid synthase (SYN) from Plasmodium berghei; conditions: read-out: I50
T1 sequence (A0A113T0T6 whole entry): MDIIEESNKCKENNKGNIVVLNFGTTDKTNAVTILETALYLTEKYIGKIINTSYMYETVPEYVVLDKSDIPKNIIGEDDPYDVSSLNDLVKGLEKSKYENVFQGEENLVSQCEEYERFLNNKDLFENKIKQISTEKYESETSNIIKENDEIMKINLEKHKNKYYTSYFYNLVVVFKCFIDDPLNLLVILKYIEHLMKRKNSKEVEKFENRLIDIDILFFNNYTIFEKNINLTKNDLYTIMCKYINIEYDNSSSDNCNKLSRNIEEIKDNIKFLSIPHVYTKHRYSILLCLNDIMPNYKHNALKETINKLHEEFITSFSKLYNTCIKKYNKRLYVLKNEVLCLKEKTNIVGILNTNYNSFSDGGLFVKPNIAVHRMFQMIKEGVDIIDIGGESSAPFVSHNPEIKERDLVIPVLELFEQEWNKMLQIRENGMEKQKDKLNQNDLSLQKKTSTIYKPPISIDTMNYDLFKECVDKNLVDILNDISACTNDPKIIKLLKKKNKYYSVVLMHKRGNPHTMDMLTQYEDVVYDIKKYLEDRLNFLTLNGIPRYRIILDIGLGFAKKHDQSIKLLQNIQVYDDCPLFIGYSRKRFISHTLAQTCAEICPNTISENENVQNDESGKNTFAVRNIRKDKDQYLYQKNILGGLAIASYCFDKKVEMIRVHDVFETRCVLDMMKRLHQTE

Structure (SMILES) | IC50
Nc1ccc(S(=O)(=O)c2ccc(NCC(=O)O)cc2)cc1 [ACEDIASULFONE] | 17.8 µM
Nc1ccc(S(=O)(=O)c2ccccc2)cc1 | 104 µM
CN(C)c1ccc(S(=O)(=O)c2ccc(N)cc2)cc1 | 21.5 µM
CC(=O)Nc1ccc(S(=O)(=O)c2ccc(N)cc2)cc1 [MONO-N-ACETYL DAPSONE] | 33.3 µM
COC(=O)c1ccc(S(=O)(=O)c2ccc(N)cc2)cc1 | 147 µM
CNc1ccc(S(=O)(=O)c2ccc(N)cc2)cc1 | 26.7 µM
Cc1ccc(S(=O)(=O)c2ccc(N)cc2)cc1 | 48 µM
Nc1ccc(S(=O)(=O)c2ccc(N)cc2)cc1 [DAPSONE] | 12.4 µM

test system: not listed separately; assay: Inhibitory activity against dihydropteroic acid synthase (SYN) from Escherichia coli; conditions: read-out: I50

Structure (SMILES) | IC50
Nc1ccc(S(=O)(=O)c2ccc(NCC(=O)O)cc2)cc1 [ACEDIASULFONE] | 37.1 µM
Nc1ccc(S(=O)(=O)c2ccccc2)cc1 | 116 µM
Nc1ccc(S(=O)(=O)c2ccc(C(=O)O)cc2)cc1 | 74.2 µM
COc1ccc(S(=O)(=O)c2ccc(N)cc2)cc1 | 128 µM
CC(=O)Nc1ccc(S(=O)(=O)c2ccc(N)cc2)cc1 [MONO-N-ACETYL DAPSONE] | 75.7 µM
COC(=O)CNc1ccc(S(=O)(=O)c2ccc(N)cc2)cc1 | 101 µM
COC(=O)c1ccc(S(=O)(=O)c2ccc(N)cc2)cc1 | 149 µM
CCNc1ccc(S(=O)(=O)c2ccc(N)cc2)cc1 | 41.7 µM
CNc1ccc(S(=O)(=O)c2ccc(N)cc2)cc1 | 46.2 µM
Cc1ccc(S(=O)(=O)c2ccc(N)cc2)cc1 | 89.9 µM
Nc1ccc(S(=O)(=O)c2ccc(N)cc2)cc1 [DAPSONE] | 34.4 µM

test system: Candida albicans; assay: Inhibitory effect on Candida albicans YEM15 CDR1CDR2up Strain; type: functional; conditions: not given; how it was run: as §1

Structure (SMILES) | MIC
OC(Cn1cncn1)(Cn1cncn1)c1ccc(F)cc1F [FLUCONAZOLE] | 64 µg/mL (≈ 209 µM)

test system: Candida albicans; assay: Inhibitory effect on Candida albicans YEM27 quad deletion Strain; type: functional; conditions: not given; how it was run: as §1

Structure (SMILES) | MIC
OC(Cn1cncn1)(Cn1cncn1)c1ccc(F)cc1F [FLUCONAZOLE] | ≤ 0.25 µg/mL

test system: Candida albicans; assay: Inhibitory effect on Candida albicans YEM12 Strain; type: functional; conditions: not given; how it was run: as §1

Structure (SMILES) | MIC
OC(Cn1cncn1)(Cn1cncn1)c1ccc(F)cc1F [FLUCONAZOLE] | 1 µg/mL (≈ 3.27 µM)

molecular target: T2, Dihydrofolate reductase (Candida albicans, UniProt P22906); assay: Inhibitory activity against cell free dihydrofolate reductase (DHFR) from Candida albicans; conditions: not given
T2 sequence (P22906 whole entry): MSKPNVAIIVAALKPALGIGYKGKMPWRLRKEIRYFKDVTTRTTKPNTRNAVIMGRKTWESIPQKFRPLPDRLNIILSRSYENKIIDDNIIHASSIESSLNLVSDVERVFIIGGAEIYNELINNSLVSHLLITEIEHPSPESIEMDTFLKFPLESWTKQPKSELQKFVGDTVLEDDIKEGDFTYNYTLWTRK

Structure (SMILES) | I50
COc1ccc(CNc2cnc(N)nc2N)cc1OC | 125.8 uM l-1

same assay, conditions: read-out: I50

Structure (SMILES) | IC50
CC(C)(C)c1ccc(COc2cnc(N)nc2N)cc1 | 23.8 µM
Nc1ncc(NCc2ccccc2Cl)c(N)n1 | 6.63 µM
COc1cc(COc2cnc(N)nc2N)ccc1OCCCc1ccccc1 | 6.13 µM
Nc1ncc(NCc2ccc3ccccc3c2)c(N)n1 | 16.1 µM
Nc1ncc(OCc2ccc(OCc3ccccc3)cc2)c(N)n1 | 2.81 µM
Nc1ncc(NCc2cccc(Cl)c2)c(N)n1 | 13.9 µM
Nc1ncc(OCc2ccc(OCCCCN3C(=O)c4ccccc4C3=O)cc2)c(N)n1 | 0.078 µM
Nc1ncc(CSc2ccc3ccccc3c2)c(N)n1 | 30.9 µM
Nc1ncc(OCc2ccccc2Cl)c(N)n1 | 0.73 µM
Nc1ncc(OCc2ccc(Br)c3ccccc23)c(N)n1 | 0.49 µM

test system: Candida albicans; assay: Inhibitory effect on Candida albicans YEM13 BENup Strain; type: functional; conditions: not given; how it was run: as §1

Structure (SMILES) | MIC
OC(Cn1cncn1)(Cn1cncn1)c1ccc(F)cc1F [FLUCONAZOLE] | 64 µg/mL (≈ 209 µM)

test system: not listed separately; assay: Inhibitory activity against dihydropteroic acid synthase (SYN) from Mycobacterium lufu (DDS sensitive); conditions: read-out: I50

Structure (SMILES) | IC50
Nc1ccc(S(=O)(=O)c2ccc(NCC(=O)O)cc2)cc1 [ACEDIASULFONE] | 0.87 µM
Nc1ccc(S(=O)(=O)c2ccccc2)cc1 | 12.1 µM
Nc1ccc(S(=O)(=O)c2ccc(C(=O)O)cc2)cc1 | 3.6 µM
CN(C)c1ccc(S(=O)(=O)c2ccc(N)cc2)cc1 | 1.76 µM
COc1ccc(S(=O)(=O)c2ccc(N)cc2)cc1 | 7.55 µM
CC(=O)Nc1ccc(S(=O)(=O)c2ccc(N)cc2)cc1 [MONO-N-ACETYL DAPSONE] | 7.01 µM
COC(=O)CNc1ccc(S(=O)(=O)c2ccc(N)cc2)cc1 | 2.24 µM
COC(=O)c1ccc(S(=O)(=O)c2ccc(N)cc2)cc1 | 11.8 µM
CCNc1ccc(S(=O)(=O)c2ccc(N)cc2)cc1 | 2.75 µM
CNc1ccc(S(=O)(=O)c2ccc(N)cc2)cc1 | 1.29 µM
Cc1ccc(S(=O)(=O)c2ccc(N)cc2)cc1 | 8.08 µM
Nc1ccc(S(=O)(=O)c2ccc(N)cc2)cc1 [DAPSONE] | 1.2 µM

test system: not listed separately; assay: Inhibitory activity against dihydropteroic acid synthase (SYN) from Mycobacterium lufu (DDS resistant); conditions: read-out: I50

Structure (SMILES) | IC50
Nc1ccc(S(=O)(=O)c2ccc(NCC(=O)O)cc2)cc1 [ACEDIASULFONE] | 0.82 µM
Nc1ccc(S(=O)(=O)c2ccccc2)cc1 | 12 µM
Nc1ccc(S(=O)(=O)c2ccc(C(=O)O)cc2)cc1 | 3.17 µM
CN(C)c1ccc(S(=O)(=O)c2ccc(N)cc2)cc1 | 2.04 µM
COc1ccc(S(=O)(=O)c2ccc(N)cc2)cc1 | 9.33 µM
CC(=O)Nc1ccc(S(=O)(=O)c2ccc(N)cc2)cc1 [MONO-N-ACETYL DAPSONE] | 4.05 µM
COC(=O)CNc1ccc(S(=O)(=O)c2ccc(N)cc2)cc1 | 2.63 µM
COC(=O)c1ccc(S(=O)(=O)c2ccc(N)cc2)cc1 | 13.8 µM
CCNc1ccc(S(=O)(=O)c2ccc(N)cc2)cc1 | 1.48 µM
CNc1ccc(S(=O)(=O)c2ccc(N)cc2)cc1 | 2 µM
Cc1ccc(S(=O)(=O)c2ccc(N)cc2)cc1 | 5.92 µM
Nc1ccc(S(=O)(=O)c2ccc(N)cc2)cc1 [DAPSONE] | 1.18 µM

molecular target: T3, Dihydrofolate reductase (Rattus norvegicus, UniProt Q920D2); assay: Inhibitory activity against cell free dihydrofolate reductase (DHFR) from rat; conditions: not given
T3 sequence (Q920D2 whole entry): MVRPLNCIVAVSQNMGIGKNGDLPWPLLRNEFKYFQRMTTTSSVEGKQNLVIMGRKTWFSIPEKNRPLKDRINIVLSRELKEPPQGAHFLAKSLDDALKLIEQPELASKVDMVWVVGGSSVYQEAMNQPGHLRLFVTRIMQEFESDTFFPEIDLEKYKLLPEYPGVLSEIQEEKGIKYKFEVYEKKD

Structure (SMILES) | I50
COc1ccc(CNc2cnc(N)nc2N)cc1OC | 197.3 uM l-1
CC(C)(C)c1ccc(COc2cnc(N)nc2N)cc1 | 106 uM l-1
Nc1ncc(CSc2ccc3ccccc3c2)c(N)n1 | 110.6 uM l-1

same assay, conditions: read-out: I50

Structure (SMILES) | IC50
Nc1ncc(NCc2ccccc2Cl)c(N)n1 | 71.5 µM
COc1cc(COc2cnc(N)nc2N)ccc1OCCCc1ccccc1 | 58.3 µM
Nc1ncc(NCc2ccc3ccccc3c2)c(N)n1 | 71.3 µM
Nc1ncc(OCc2ccc(OCc3ccccc3)cc2)c(N)n1 | 39.4 µM
Nc1ncc(NCc2cccc(Cl)c2)c(N)n1 | 49.8 µM
Nc1ncc(OCc2ccc(OCCCCN3C(=O)c4ccccc4C3=O)cc2)c(N)n1 | 6.07 µM
Nc1ncc(OCc2ccccc2Cl)c(N)n1 | 3.53 µM
Nc1ncc(OCc2ccc(Br)c3ccccc23)c(N)n1 | 2.82 µM

test system: not listed separately; assay: Inhibitory activity against dihydropteroic acid synthase (SYN) from candida albicans; conditions: read-out: I50
How it was run: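 Partially purified SYN extract was prepared from C. albicans ATCC 11651 and incubated with sulfones at pH 8.4. Periodic samples were quenched with trichloroacetic acid, and folate formed was quantified by bioassay with folate-requiring Streptococcus faecium. I50 is the concentration giving a 50% decrease in dihydropteroic acid production versus the uninhibited control.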

Structure (SMILES) | IC50
Nc1ccc(S(=O)(=O)c2ccc(NCC(=O)O)cc2)cc1 [ACEDIASULFONE] | 1.22 µM
Nc1ccc(S(=O)(=O)c2ccccc2)cc1 | 13.3 µM
Nc1ccc(S(=O)(=O)c2ccc(C(=O)O)cc2)cc1 | 2.78 µM
CN(C)c1ccc(S(=O)(=O)c2ccc(N)cc2)cc1 | 3.83 µM
COc1ccc(S(=O)(=O)c2ccc(N)cc2)cc1 | 9.05 µM
COC(=O)CNc1ccc(S(=O)(=O)c2ccc(N)cc2)cc1 | 1.33 µM
CCNc1ccc(S(=O)(=O)c2ccc(N)cc2)cc1 | 3.16 µM
CNc1ccc(S(=O)(=O)c2ccc(N)cc2)cc1 | 2.81 µM
Cc1ccc(S(=O)(=O)c2ccc(N)cc2)cc1 | 10.1 µM
Nc1ccc(S(=O)(=O)c2ccc(N)cc2)cc1 [DAPSONE] | 1.78 µM

test system: Candida albicans; assay: Inhibitory effect on Candida albicans wild type YEM14 Strain; type: functional; conditions: not given; how it was run: as §1

Structure (SMILES) | MIC
OC(Cn1cncn1)(Cn1cncn1)c1ccc(F)cc1F [FLUCONAZOLE] | 64 µg/mL (≈ 209 µM)
